Data as given in ChEMBL document CHEMBL1955714, “Synthesis and antidiabetic performance of β-amino ketone containing nabumetone moiety” (Bioorg Med Chem, 2012).
Values after ≈ are worked out from the molar mass of the structure shown.

Key:
Rattus norvegicus = species: Rattus norvegicus; assay: Inhibition of rat intestine alpha-glucosidase using maltose as substrate after 10 mins by spectrometric analysis relative to acarbose; set-up: concentration or dose not given beside the values
Procedure, shortened: (§1)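 Enzyme and sample were preincubated at 37 °C for 10 min. Then 0.1 mol L-1 maltose was added and incubated 10 min at room temperature. The reaction was stopped and OD read at 490 nm. Blank (no enzyme, no sample) and negative (no sample) controls were run alongside.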

[1] = biological target: Peroxisome proliferator-activated receptor (Homo sapiens) (UniProt P37231+Q07869+Q03181); assay: Activation of PPAR in human HepG2 cells at 10 ug/ml after 24 hrs by luciferase reporter gene assay relative to rosiglitazone; assay type: cell-based
Procedure, shortened: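 HepG2 cells in low-glucose DMEM with 100 U mL-1 streptomycin/penicillin, plated at 1.5 × 10⁴ per well a day before transfection. At 70% confluence they were co-transfected with pPPRE-Luc (firefly) and phRL-TK (renilla). After 24 h the medium was replaced with sample-containing medium, with rosiglitazone as positive control. Dual firefly/renilla luciferase was read after a further 24 h; untransfected cells served as blank.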

[2] = Inhibition of rat intestine alpha-glucosidase using maltose as substrate after 10 mins by spectrometric analysis; procedure, shortened: as §1
[3] = biological target: T1, Peroxisome proliferator-activated receptor (Homo sapiens, UniProt P37231+Q07869+Q03181); assay: Activation of PPAR in human HepG2 cells after 24 hrs by luciferase reporter gene assay; assay type: cell-based
T1 sequence (P37231 whole entry): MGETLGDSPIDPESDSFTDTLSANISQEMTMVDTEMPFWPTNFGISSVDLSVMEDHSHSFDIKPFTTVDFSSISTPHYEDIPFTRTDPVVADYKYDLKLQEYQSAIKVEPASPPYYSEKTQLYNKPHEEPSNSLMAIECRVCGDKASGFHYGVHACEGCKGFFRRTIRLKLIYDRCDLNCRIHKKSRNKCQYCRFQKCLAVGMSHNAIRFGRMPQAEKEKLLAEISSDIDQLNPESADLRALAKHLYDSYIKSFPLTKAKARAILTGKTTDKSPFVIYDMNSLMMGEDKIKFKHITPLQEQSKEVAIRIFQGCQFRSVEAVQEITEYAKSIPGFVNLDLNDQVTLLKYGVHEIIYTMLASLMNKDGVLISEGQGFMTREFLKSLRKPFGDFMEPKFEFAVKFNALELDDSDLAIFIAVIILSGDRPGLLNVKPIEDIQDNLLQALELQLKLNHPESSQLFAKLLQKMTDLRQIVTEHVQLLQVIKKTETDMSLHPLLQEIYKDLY
T1 sequence (Q07869 whole entry): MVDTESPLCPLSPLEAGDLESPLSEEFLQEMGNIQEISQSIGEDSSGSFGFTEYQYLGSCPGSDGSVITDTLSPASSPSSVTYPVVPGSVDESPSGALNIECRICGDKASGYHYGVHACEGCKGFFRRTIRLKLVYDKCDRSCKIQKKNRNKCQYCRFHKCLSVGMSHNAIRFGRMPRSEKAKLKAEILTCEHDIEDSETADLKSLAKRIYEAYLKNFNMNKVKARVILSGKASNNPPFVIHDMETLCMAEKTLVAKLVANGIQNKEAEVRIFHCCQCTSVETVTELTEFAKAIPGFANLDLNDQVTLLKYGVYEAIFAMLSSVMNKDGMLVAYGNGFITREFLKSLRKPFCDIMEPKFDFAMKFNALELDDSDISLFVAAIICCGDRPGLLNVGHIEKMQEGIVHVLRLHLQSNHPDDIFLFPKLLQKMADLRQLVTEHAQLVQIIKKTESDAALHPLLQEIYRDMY
T1 sequence (Q03181 whole entry): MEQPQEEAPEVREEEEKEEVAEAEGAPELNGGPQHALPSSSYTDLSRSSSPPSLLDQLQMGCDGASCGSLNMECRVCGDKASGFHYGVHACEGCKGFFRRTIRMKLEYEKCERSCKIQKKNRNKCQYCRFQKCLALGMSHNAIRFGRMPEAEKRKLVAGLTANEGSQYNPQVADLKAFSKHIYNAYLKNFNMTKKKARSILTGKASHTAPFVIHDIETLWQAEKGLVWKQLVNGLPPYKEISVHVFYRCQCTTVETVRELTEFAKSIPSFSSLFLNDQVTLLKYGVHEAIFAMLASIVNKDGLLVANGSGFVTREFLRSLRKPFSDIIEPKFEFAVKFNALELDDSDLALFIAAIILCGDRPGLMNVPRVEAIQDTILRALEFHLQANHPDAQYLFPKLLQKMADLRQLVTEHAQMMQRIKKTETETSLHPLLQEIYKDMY

| inhibition (Rattus norvegicus) [%] | Activity [1] [%] | IC50 [2] [µg/mL] | EC50 [3] [µg/mL] | SMILES |
| --- | --- | --- | --- | --- |
| 26.3 | 6.32 | – | – | COc1ccc2cc(CCC(=O)CC(Nc3cc(C)on3)c3ccc(Cl)cc3)ccc2c1 (stereo not given) |
| 22.3 | 5.37 | – | – | COc1ccc2cc(CCC(=O)CC(Nc3cc(C)on3)c3ccc(Cl)c(Cl)c3)ccc2c1 (stereo not given) |
| 40.8 | 58.7 | – | – | COc1ccc2cc(CCC(=O)CC(Nc3ccc(S(N)(=O)=O)cc3)c3cccc(Cl)c3)ccc2c1 (stereo not given) |
| 26.3 | 4.86 | – | – | COc1ccc2cc(CCC(=O)CC(Nc3cc(C)on3)c3cccc(Cl)c3)ccc2c1 (stereo not given) |
| 12.7 | 78.2 | – | – | COc1cccc(C(CC(=O)CCc2ccc3cc(OC)ccc3c2)Nc2ccc(S(=O)(=O)Nc3cc(C)on3)cc2)c1 (stereo not given) |
| 0.35 | 12.6 | – | – | COc1ccc2cc(CCC(=O)CC(Nc3cc(C)on3)c3ccc4c(c3)OCO4)ccc2c1 (stereo not given) |
| 24.4 | 9.11 | – | – | COc1ccc2cc(CCC(=O)CC(Nc3cc(C)on3)c3cccc([N+](=O)[O-])c3)ccc2c1 (stereo not given) |
| 7.23 | 11.5 | – | – | COc1ccc2cc(CCC(=O)CC(Nc3cc(C)on3)c3ccc(C)cc3)ccc2c1 (stereo not given) |
| 10.8 | 3.13 | – | – | COc1ccc(C(CC(=O)CCc2ccc3cc(OC)ccc3c2)Nc2cc(C)on2)cc1 (stereo not given) |
| 7.07 | 13.8 | – | – | COc1ccc2cc(CCC(=O)CC(Nc3ccc(S(=O)(=O)Nc4cc(C)on4)cc3)c3ccc(O)cc3)ccc2c1 (stereo not given) |
| 13.3 | 30.1 | – | – | COc1ccc2cc(CCC(=O)CC(Nc3cc(C)on3)c3cccc(F)c3)ccc2c1 (stereo not given) |
| 13 | 11.5 | – | – | COc1ccc2cc(CCC(=O)CC(Nc3cc(C)on3)c3ccc(Cl)cc3Cl)ccc2c1 (stereo not given) |
| 32.7 | 14.8 | – | – | COc1ccc2cc(CCC(=O)CC(Nc3ccc(S(N)(=O)=O)cc3)c3cccc([N+](=O)[O-])c3)ccc2c1 (stereo not given) |
| 21.4 | 5.3 | – | – | COc1ccc2cc(CCC(=O)CC(Nc3cc(C)on3)c3ccc(O)cc3)ccc2c1 (stereo not given) |
| 66.3 | 71.9 | 4.07 (≈ 7.78 µM) | 6.74 (≈ 12.9 µM) | COc1ccc2cc(CCC(=O)CC(Nc3ccc(S(N)(=O)=O)cc3)c3ccc(Cl)cc3)ccc2c1 (stereo not given) |
| 19.2 | 43 | – | – | COc1ccc2cc(CCC(=O)CC(Nc3ccc(S(=O)(=O)Nc4cc(C)on4)cc3)c3ccc4c(c3)OCO4)ccc2c1 (stereo not given) |
| 47.1 | 19.6 | – | – | COc1ccc2cc(CCC(=O)CC(Nc3ccc(S(=O)(=O)Nc4cc(C)on4)cc3)c3cccc(Cl)c3)ccc2c1 (stereo not given) |
| 20.3 | 64.5 | – | – | COc1ccc2cc(CCC(=O)CC(Nc3ccc(S(=O)(=O)Nc4cc(C)on4)cc3)c3ccc(Cl)cc3Cl)ccc2c1 (stereo not given) |
| 50.8 | 48.4 | – | – | COc1ccc(C(CC(=O)CCc2ccc3cc(OC)ccc3c2)Nc2ccc(S(=O)(=O)Nc3cc(C)on3)cc2)cc1 (stereo not given) |
| 15.8 | 58.5 | – | – | COc1ccc2cc(CCC(=O)CC(Nc3ccc(S(=O)(=O)Nc4cc(C)on4)cc3)c3ccc(C)cc3)ccc2c1 (stereo not given) |
| 6.39 | 19.1 | – | – | COc1ccc2cc(CCC(=O)CC(Nc3ccc(S(N)(=O)=O)cc3)c3ccc4cc(OC)ccc4c3)ccc2c1 (stereo not given) |
| 44.2 | 3.92 | – | – | COc1ccc2cc(CCC(=O)CC(Nc3ccc(S(=O)(=O)Nc4cc(C)on4)cc3)c3ccc(Cl)cc3)ccc2c1 (stereo not given) |

| inhibition (Rattus norvegicus) [%] | Activity [1] [%] | IC50 [2] [µg/mL] | EC50 [3] [µg/mL] | SMILES |
| --- | --- | --- | --- | --- |
| 14.3 | 83.3 | – | – | CCCCOc1ccc(C(CC(=O)CCc2ccc3cc(OC)ccc3c2)Nc2ccc(S(=O)(=O)Nc3cc(C)on3)cc2)cc1 (stereo not given) |
| -4.32 | 9.87 | – | – | COc1ccc2cc(CCC(=O)CC(Nc3ccc(S(N)(=O)=O)cc3)c3ccc4c(c3)OCO4)ccc2c1 (stereo not given) |
| 31.6 | 46.8 | – | – | COc1ccc2cc(CCC(=O)CC(Nc3ccc(S(N)(=O)=O)cc3)c3ccc([N+](=O)[O-])cc3)ccc2c1 (stereo not given) |
| 15.8 | 41.6 | – | – | COc1cccc(C(CC(=O)CCc2ccc3cc(OC)ccc3c2)Nc2cc(C)on2)c1 (stereo not given) |
| 79.7 | 67.3 | 2.92 (≈ 5.15 µM) | 8.21 (≈ 14.5 µM) | COc1ccc2cc(CCC(=O)CC(Nc3ccc(S(N)(=O)=O)cc3)c3ccc(Br)cc3)ccc2c1 (stereo not given) |
| 52.8 | 73.4 | 4.14 (≈ 8.2 µM) | 5.56 (≈ 11 µM) | COc1ccc2cc(CCC(=O)CC(Nc3ccc(S(N)(=O)=O)cc3)c3ccc(O)cc3)ccc2c1 (stereo not given) |
| 34.8 | 45.8 | – | – | COc1ccc2cc(CCC(=O)CC(Nc3ccc(S(N)(=O)=O)cc3)c3ccc(Cl)c(Cl)c3)ccc2c1 (stereo not given) |
| 41.6 | 81.8 | – | – | COc1ccc2cc(CCC(=O)CC(Nc3ccc(S(=O)(=O)Nc4cc(C)on4)cc3)c3cccc([N+](=O)[O-])c3)ccc2c1 (stereo not given) |
| 41.7 | 61 | – | – | COc1ccc2cc(CCC(=O)CC(Nc3ccc(S(N)(=O)=O)cc3)c3ccccc3)ccc2c1 (stereo not given) |
| 14.9 | 17.8 | – | – | COc1ccc2cc(CCC(=O)CC(Nc3ccc(S(=O)(=O)Nc4cc(C)on4)cc3)c3ccccc3)ccc2c1 (stereo not given) |
| 14.1 | 57.3 | – | – | COc1ccc2cc(CCC(=O)CC(Nc3ccc(S(N)(=O)=O)cc3)c3cccc(C)c3)ccc2c1 (stereo not given) |
| 11 | 6.33 | – | – | CCCCOc1ccc(C(CC(=O)CCc2ccc3cc(OC)ccc3c2)Nc2cc(C)on2)cc1 (stereo not given) |
| 1.42 | 2.87 | – | – | COc1ccc2cc(CCC(=O)CC(Nc3cc(C)on3)c3ccc(Br)cc3)ccc2c1 (stereo not given) |
| 46.8 | 6.64 | – | – | COc1ccc2cc(CCC(=O)CC(Nc3ccc(S(N)(=O)=O)cc3)c3ccco3)ccc2c1 (stereo not given) |
| 24.7 | 36.7 | – | – | COc1ccc2cc(CCC(=O)CC(Nc3ccc(S(=O)(=O)Nc4cc(C)on4)cc3)c3cccc(F)c3)ccc2c1 (stereo not given) |
| 53.7 | 22.4 | – | – | COc1ccc2cc(CCC(=O)CC(Nc3ccc(S(=O)(=O)Nc4cc(C)on4)cc3)c3ccc(Cl)c(Cl)c3)ccc2c1 (stereo not given) |
| 24.6 | 4.18 | – | – | COc1ccc2cc(CCC(=O)CC(Nc3cc(C)on3)c3ccc([N+](=O)[O-])cc3)ccc2c1 (stereo not given) |
| 7.36 | 5.83 | – | – | COc1ccc2cc(CCC(=O)CC(Nc3cc(C)on3)c3ccccc3)ccc2c1 (stereo not given) |
| -4.69 | 18 | – | – | CCCCOc1ccc(C(CC(=O)CCc2ccc3cc(OC)ccc3c2)Nc2ccc(S(N)(=O)=O)cc2)cc1 (stereo not given) |
| 15.7 | 60.3 | – | – | COc1cccc(C(CC(=O)CCc2ccc3cc(OC)ccc3c2)Nc2ccc(S(N)(=O)=O)cc2)c1 (stereo not given) |
| 10.2 | 12.7 | – | – | COc1ccc2cc(CCC(=O)CC(Nc3cc(C)on3)c3cccc(C)c3)ccc2c1 (stereo not given) |
| 70.5 | 68.4 | 3.24 (≈ 5.55 µM) | – | COc1ccc2cc(CCC(=O)CC(Nc3ccc(S(=O)(=O)Nc4cc(C)on4)cc3)c3cccc(C)c3)ccc2c1 (stereo not given) |
